Reference: article PMC3931004 (The Biochemical journal, 2013)

Tests used:
PBD1 of PPIP5K1 = biological target: T1, PBD1 of PPIP5K1 (Homo sapiens, UniProt Q6PFW1); test: SPR ligand competition: PBD1 binding to vesicular PtdIns; conditions: for fold lower affinity for PBD1 than InsP6 and 5-InsP7: from IC50 values
T1 sequence (Q6PFW1 382-917): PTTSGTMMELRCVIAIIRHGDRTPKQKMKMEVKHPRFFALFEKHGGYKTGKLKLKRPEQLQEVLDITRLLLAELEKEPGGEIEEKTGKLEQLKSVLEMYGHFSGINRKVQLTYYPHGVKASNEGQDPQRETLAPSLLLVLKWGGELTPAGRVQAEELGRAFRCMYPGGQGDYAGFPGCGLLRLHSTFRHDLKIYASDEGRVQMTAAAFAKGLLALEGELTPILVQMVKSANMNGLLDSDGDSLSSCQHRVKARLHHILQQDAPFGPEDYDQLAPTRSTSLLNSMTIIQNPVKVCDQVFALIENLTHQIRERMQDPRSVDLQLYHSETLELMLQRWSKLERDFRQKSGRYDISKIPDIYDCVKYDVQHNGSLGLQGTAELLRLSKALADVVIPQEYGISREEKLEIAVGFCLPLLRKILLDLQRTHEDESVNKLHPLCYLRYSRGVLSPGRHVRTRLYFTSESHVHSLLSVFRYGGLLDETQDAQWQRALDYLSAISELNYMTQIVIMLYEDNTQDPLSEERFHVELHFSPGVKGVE

[1] = biological target: Akt^PH (human recombinant AKT1) (Homo sapiens, UniProt P31749); test: SPR ligand competition: Akt binding to vesicular PtdIns
Sequence of Akt^PH (human recombinant AKT1) (P31749 5-108 limits assumed): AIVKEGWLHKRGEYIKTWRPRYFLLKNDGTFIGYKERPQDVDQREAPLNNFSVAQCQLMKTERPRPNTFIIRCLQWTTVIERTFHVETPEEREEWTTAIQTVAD

SIN1^PH = SIN1^PH (Homo sapiens, UniProt Q9BPZ7); test: SPR ligand competition: SIN1^PH binding to vesicular PtdIns
Sequence of SIN1^PH (Q9BPZ7 358-522): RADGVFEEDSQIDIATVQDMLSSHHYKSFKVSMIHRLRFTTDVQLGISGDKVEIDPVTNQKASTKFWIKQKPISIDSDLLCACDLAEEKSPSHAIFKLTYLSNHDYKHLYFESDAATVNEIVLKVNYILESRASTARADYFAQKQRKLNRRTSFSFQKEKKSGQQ

GRP1^PH = biological target: T2, GRP1^PH (Mus musculus, UniProt O08967); test: SPR ligand competition: GRP1^PH association with PtdIns; assay type: binding; conditions: Supplementary Figure S2
T2 sequence (O08967 261-387 limits assumed): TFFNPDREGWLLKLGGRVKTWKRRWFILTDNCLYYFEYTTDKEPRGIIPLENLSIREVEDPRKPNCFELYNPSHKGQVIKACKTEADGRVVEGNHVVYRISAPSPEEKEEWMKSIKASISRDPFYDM
Procedure, shortened: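 GRP1 PH domain expressed in E. coli BL21(DE3) at 37 °C in ampicillin LB, induced overnight at 25 °C with 1 mM IPTG at D600 0.6, lysed in imidazole-containing Hepes pH 8 buffer. SPR: protein injected at 5 μl/min over immobilized PtdIns(3,4,5)P3-containing lipid vesicles in 100 mM KCl, 10 mM NaH2PO4, 1 mM MgCl2, 25 mM Hepes pH 7.2. Signal corrected against control vesicles lacking the phosphoinositide.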

NIH 3T3 cells = test: [3H]inositol lipid and inositol phosphate levels in NIH 3T3 cells by HPLC; assay type: cell-based
Procedure, shortened: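 NIH 3T3 cells in DMEM with 10 % FBS and 1 mM pyruvate (37 °C, 5 % CO2), [3H]inositol-labelled, serum-starved 3 h in Hepes-buffered saline-glucose medium pH 7.4. Treatment: vehicle or PDGF for 5 min, or fresh medium with or without 0.2 M sorbitol. Reactions quenched; lipids or inositol phosphates extracted and quantified by HPLC as % of total. PDGF data: mean ± S.E.M., three experiments.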

mouse embryo fibroblasts = conditions: 5 min stimulation with IGF-1, serum starved overnight; cited from earlier work
[2] = 30 min hyperosmotic stress, 0.2 M sorbitol

IC50 (PBD1 of PPIP5K1) [µM] | IC50 [1] [µM] | IC50 (SIN1^PH) [µM] | Compound | further results
43 | 45 | > 100 | O=P(O)(O)O[C@@H]1[C@@H](OP(=O)(O)O)[C@@H](OP(=O)(O)O)[C@@H](OP(=O)(O)OP(=O)(O)O)[C@H](OP(=O)(O)O)[C@H]1OP(=O)(O)O [1-InsP7] | fold lower affinity for PBD1 than InsP6 and 5-InsP7 (PBD1 of PPIP5K1): 6–7 fold
5 | 7 | 3.7 | O=P(O)(O)O[C@H]1[C@@H](OP(=O)(O)O)[C@H](OP(=O)(O)O)[C@@H](OP(=O)(O)OP(=O)(O)O)[C@H](OP(=O)(O)O)[C@H]1OP(=O)(O)O [5-InsP7] | inhibition of GRP1^PH association with PtdIns(3,4,5)P3, relative potency (GRP1^PH): only marginally more potent than InsP6
32 | > 50 | > 100 | O=P(O)(O)O[C@@H]1[C@@H](OP(=O)(O)O)[C@H](OP(=O)(O)OP(=O)(O)O)[C@@H](OP(=O)(O)O)[C@H](OP(=O)(O)OP(=O)(O)O)[C@@H]1OP(=O)(O)O [InsP8, bis-diphosphoinositol tetrakisphosphate] | fold lower affinity for PBD1 than InsP6 and 5-InsP7 (PBD1 of PPIP5K1): 6–7 fold
 |  |  | OC[C@@H](O)[C@@H](O)[C@H](O)[C@@H](O)CO [sorbitol] | elevation of PtdIns(3,4,5)P3 levels (NIH 3T3 cells; [2]): 4.5 fold; increase in InsP8 concentration (NIH 3T3 cells; [2]): 4.5 fold
 |  |  | IGF-1: insulin-like growth factor 1 | increase in levels of InsP6 and InsP7 (mouse embryo fibroblasts): 2 fold
 |  |  | PDGF | increase in levels of PtdIns(3,4,5)P3 (NIH 3T3 cells; 5 min stimulation with 50 ng/ml PDGF, 3 h serum starved): 2 fold

Compound | IC50 (PBD1 of PPIP5K1) [µM] | IC50 [1] [µM] | IC50 (SIN1^PH) [µM] | further results
O=P(O)(O)O[C@H]1[C@H](OP(=O)(O)O)[C@@H](OP(=O)(O)O)[C@H](OP(=O)(O)O)[C@@H](OP(=O)(O)O)[C@H]1OP(=O)(O)O [InsP6] | 7 | 14 | 6 | 
